In article PMC6225502 (Journal of Clinical Oncology, 2018):

Experiments:
[1] = Safety and tolerability: treatment-related adverse events; type: in vivo, human
Summary of the method: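 Patients receiving ≥1 dose of oral epacadostat twice daily plus IV pembrolizumab every 3 weeks were assessed on day 1 of every cycle, at end of treatment and during follow-up. Liver function tests were run weekly for the first 6 weeks. AEs were graded per CTCAE v4.0 and summarized descriptively.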

[2] = type: in vivo, human
Summary of the method: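 Adults with advanced solid tumors took oral epacadostat 25, 50 or 100 mg twice daily with IV pembrolizumab 2 mg/kg every 3 weeks, or 300 mg twice daily with 200 mg every 3 weeks, in 3 + 3 + 3 escalation. Expansion cohorts of up to nine received 50, 100 or 300 mg with 200 mg. DLTs were protocol-specified AEs within the first 6 weeks. RP2D was set by expansion tolerability.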

[3] = Plasma pharmacokinetics of epacadostat; type: in vivo, human
[4] = test system: IDO1; assay: Pharmacokinetic-based projected IDO1 inhibition; set-up: species or system human
[5] = patients with advanced cancers; cited from earlier work
[6] = test system: IDO1; conditions: doses ≥ 100 mg twice per day; ref [1][6]; cited from earlier work
[7] = pembrolizumab monotherapy reference data set; cited from earlier work
[8] = epacadostat 100 mg twice per day + pembrolizumab
[9] = epacadostat 300 mg twice per day + pembrolizumab

| Compound | Rate of AEs of special interest [1, 8] [%] | Rate of grade 3/4 TRAEs [1, 8] [%] | Rate of treatment-related dose interruptions [1, 8] [%] | Rate of treatment-related dose reductions [1, 8] [%] | Rate of AEs of special interest [1, 9] [%] | Rate of grade 3/4 TRAEs [1, 9] [%] | Rate of treatment-related dose interruptions [1, 9] [%] | Rate of treatment-related dose reductions [1, 9] [%] | DLTs observed ([2]; epacadostat 100 mg twice per day + pembrolizumab (15 patients)) | Recommended phase II dose (RP2D) of epacadostat ([2]; plus pembrolizumab 200 mg every 3 weeks) [mg twice per day] | Dose dependence of plasma exposures (AUC and Cmax) ([3]; 25 to 300 mg twice per day + pembrolizumab) | Time of maximum observed plasma concentration ([3]; across doses) | Average concentrations at steady state relative to the IC50 associated with optimal target inhibition ([4]; all patients who received epacadostat ≥ 100 mg twice per day) | Patients who achieved a minimum IDO1 inhibition of ≥ 50% ([4]; epacadostat 100 mg twice per day) | Patients projected to have achieved ≥ 50% time-averaged IDO1 inhibition ([4]; epacadostat 100 mg twice per day or 300 mg twice per day) | Patients projected to have achieved ≥ 50% time-averaged IDO1 inhibition ([4]; steady state, all epacadostat doses) [%] | Tolerability of single-agent epacadostat [5] | Inhibition of IDO1 activity and kynurenine levels [6] | Treatment-emergent antipembrolizumab antibody rate [7] [%] |
| --- | --- | --- | --- | --- | --- | --- | --- | --- | --- | --- | --- | --- | --- | --- | --- | --- | --- | --- | --- |
| NS(=O)(=O)NCCNc1nonc1C(=NO)Nc1ccc(F)c(Br)c1 [Epacadostat] | 6 | 28 | 22 | 11 | 30 | 35 | 45 | 35 | grade 3 AST increased/grade 2 ALT increased and grade 2 nervous system disorder occurred in one patient each | 100 | increased in an approximately dose-proportional manner | approximately 2 hours | exceeded the IC50 | the majority of patients | all patients | > 90 | well tolerated | provide optimal inhibition of IDO1 activity and normalization of kynurenine levels | – |
| pembrolizumab | – | – | – | – | – | – | – | – | – | – | – | – | – | – | – | – | – | – | 2.1 |
